The nature of assay [1]: inhibitors of TNFa-induced NFkB p65 translocation, primary screen, imaging, HUVEC, MLSMR starter and 10KST1 sets (AID 438;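 active means inhibition above 20% together with a positive visual image hit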;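 further: compound added about 3h40 before a 20 min TNFalpha stimulation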;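 on inhibition: signal is the nuclear over cytoplasmic p65 intensity ratio per well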). Conditions: HUVEC TNFa-induced p65 nuclear translocation; cell count: measured here: nuclei count (cytotoxicity indicator), at 2.08 µM; inhibition: at 2 µM, stronger effect = higher value, 0% TNFa-plus-vehicle, 100% no-TNFa wells.
Assay [2] in a line: inhibitors of mutant huntingtin aggregation, primary screen, imaging, exon1htt(103Q)mCFP cells, high-content imaging (AID 483;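 active means visual image review flags a hit and inhibition of aggregation exceeds 20%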;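 further: compound exposure lasted 3 days before fixation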;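 on nuclei count: percent of the per-plate median nuclei count of sample wells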). To be noted: exon1htt(103Q)mCFP cell line, aggregate imaging, at 2 µM; inhibition of aggregation: stronger effect = higher value; nuclei count: measured here: cell count, toxicity.
Assay [3] is described as follows: inhibitors of E-selectin induction by TNFa, primary screen, imaging, HUVEC, immunofluorescence, MLSMR starter and 10KST1 sets (AID 487;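 active means visually confirmed hit in the image check and inhibition above 20%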;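 on inhibition: signal is fraction of cell area covered by stained E-selectin grains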;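 on nuclei count: 100% = median nuclei count of all wells on the same plate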). To be noted: HUVEC TNFalpha-induced E-selectin immunofluorescence imaging, at 2 µM; inhibition: stronger effect = higher value; nuclei count: measured here: cell number, toxicity.
Assay [4] addresses Voltage-gated potassium channel subunit beta-2 (Rattus norvegicus) (UniProt P62483). Kind of assay: KvBeta enzyme negative modulators, primary screen, biochemical, NADPH fluorescence (AID 622).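 Further: slope of raw intensity against log time taken from 70 to 1610 s.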 To be noted: recombinant KvBeta, 4-cyanobenzaldehyde reduction, at 10 µM, stronger effect = higher value.
For assay [5] the target is unchanged. Description: KvBeta positive modulators, primary screen, biochemical, NADPH fluorescence (AID 623;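 active means NADPH fluorescence slope more negative than the mean of all samples by about 3 SD, 99.7% confidence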;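 further: fluorescence intensity change per second fitted from 20 to 320 s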). To be noted: Recombinant KvBeta, NADPH fluorescence decrease slope, 10 min; at 10 µM; stronger effect = lower value.
The target of assay [6] is Muscarinic acetylcholine receptor M4 (Homo sapiens) (UniProt P08173). Kind of assay: compounds altering M4/GIRK thallium flux, either direction, primary screen, M4 allosteric agonist project, cell-based, HEK293 M4/GIRK, BTC-AM (AID 625;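 active means fluorescence slope after compound addition differing from the mean of all tested samples at 99.7% confidence, mostly higher but some lower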;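 further: thallium influx through GIRK channels coupled to M4 in HEK293 cells with BTC-AM dye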). Conditions: at 10 µM, actives lie on both sides. The method in brief: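 Assay system: HEK293 cells with M4 receptor and GIRK channels / Controls: carbachol and DMSO controls / Schedule: 1 h dye loading, 2 min kinetic read / Technique: kinetic fluorescence with BTC-AM dye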

Assay [7] is described as follows: inhibitors of Sendai virus-induced IRF3 signaling, primary screen, TLR/RLR signaling modifier project, cell-based, Sendai virus stimulus, luciferase, 10K MLSCN set (AID 602276;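 active means inhibition at or above 50% at 10 µM; inactive means inhibition below 50%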;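 further: firefly luciferase from ISG56 promoter only with Renilla not read in this screen; 0% = Sendai virus plus DMSO and 100% = medium plus DMSO without virus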). To be noted: HEK293 RL24 IRF3 luciferase reporter, at 10 µM, stronger effect = higher value. In general terms: In a reporter assay the amount or activity of a reporter protein is the signal.
A short description of assay [8]: inhibitors of poly I:C-induced TLR3 signaling, primary screen, cell-based, poly I:C stimulus, luciferase, 10K MLSCN set (AID 602277;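 active means inhibition of the reporter signal at or above 50%; inactive means inhibition below 50%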). To be noted: HEK293-TLR3 RL24 IRF3 luciferase reporter, at 10 µM, stronger effect = higher value.

Here are results for 14 compounds from PubChem BioAssay.

In general, inhibition refers to the change of the read-out against control, counted positive when it falls.

Molecules are shown by their SMILES. Calls of active or inactive are those of the source.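 How the source made its calls, unless noted: active means fluorescence slope higher than the sample average by over 3 SD (cut at about -0.22 in these data, passing the limit was not always enough); inactive means the rest.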

Sequence of Voltage-gated potassium channel subunit beta-2 (Rattus norvegicus) (P62483 whole entry, looked up): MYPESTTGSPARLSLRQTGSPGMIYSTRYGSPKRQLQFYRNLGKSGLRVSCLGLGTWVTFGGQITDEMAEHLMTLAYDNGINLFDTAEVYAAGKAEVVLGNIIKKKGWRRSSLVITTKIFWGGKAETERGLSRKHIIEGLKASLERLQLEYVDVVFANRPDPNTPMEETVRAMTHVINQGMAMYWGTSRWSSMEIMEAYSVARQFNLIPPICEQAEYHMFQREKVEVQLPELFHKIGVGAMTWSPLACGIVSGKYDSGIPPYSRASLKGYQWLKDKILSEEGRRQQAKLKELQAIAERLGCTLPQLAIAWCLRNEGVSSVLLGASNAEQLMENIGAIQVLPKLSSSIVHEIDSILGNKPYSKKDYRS
Sequence of Muscarinic acetylcholine receptor M4 (Homo sapiens) (P08173 whole entry, looked up): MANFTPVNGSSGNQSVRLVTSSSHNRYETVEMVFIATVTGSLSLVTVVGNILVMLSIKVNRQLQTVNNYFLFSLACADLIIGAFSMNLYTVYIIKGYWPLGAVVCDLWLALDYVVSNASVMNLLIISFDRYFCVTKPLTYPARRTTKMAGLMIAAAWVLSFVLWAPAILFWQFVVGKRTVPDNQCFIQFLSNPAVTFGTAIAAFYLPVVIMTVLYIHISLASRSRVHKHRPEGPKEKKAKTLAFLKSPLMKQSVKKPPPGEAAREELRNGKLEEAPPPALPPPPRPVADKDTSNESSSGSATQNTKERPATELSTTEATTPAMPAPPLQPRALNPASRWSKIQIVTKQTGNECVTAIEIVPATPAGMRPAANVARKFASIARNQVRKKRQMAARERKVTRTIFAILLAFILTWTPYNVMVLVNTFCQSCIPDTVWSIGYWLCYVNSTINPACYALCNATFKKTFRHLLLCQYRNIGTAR

Turning to `O=C(Nc1ccc(Cl)c(Cl)c1)Nc1cc(C(=O)N2CCOCC2)ccc1N1CCCCC1`, in assay [1], the cell count was determined as 580. Further, the inhibition in assay [1] was -17.7% (inactive); in assay [3], -44.8% (inactive); in assay [7], 13.7% (inactive); in assay [8], 13.1% (inactive). Besides, the inhibition of aggregation in assay [2] was -5.4% (inactive). Besides, the nuclei count in assay [2] and in assay [3] was 114% in each case. Further, the fluorescence slope in assay [4] is -0.441 (inactive); in assay [6], 0.00555 (inactive). Also, the NADPH fluorescence slope in assay [5] was -7.7e-06 (inactive).

In the case of `Cn1c(=O)c(C(=S)NC(=O)C2CC2)c(N)n(Cc2ccccc2)c1=O`, the cell count in assay [1] stood at 381. Besides, the inhibition in assay [1] was -8% (inactive); in assay [3], -77.3% (inactive); in assay [7], 10.8% (inactive); in assay [8] it was 14.5% (inactive). Further, the inhibition of aggregation in assay [2] was 14.6% (inactive). For the same compound, the nuclei count in assay [2] stood at 111%; in assay [3], 141%. Further, the fluorescence slope is -0.48 (inactive) in assay [4] and 0.00619 (inactive) in assay [6]. The NADPH fluorescence slope in assay [5] is -3.3e-05 (inactive).

For `O=C(NCCc1cccc(Cl)c1)c1cccnc1`, the cell count in assay [1] was determined as 341. Also, the inhibition in assay [1] was -8% (inactive); in assay [3], -194% (inactive); in assay [7], -14.6% (inactive); in assay [8] it was -52% (inactive). Also, in assay [2], the inhibition of aggregation was -14.1% (inactive). The figures for the nuclei count in assay [2] and in assay [3] were 95.5% and 119%, respectively. Besides, the fluorescence slope in assay [4] was -0.562 (inactive); in assay [6] it was 0.00601 (inactive). For the same compound, in assay [5], the NADPH fluorescence slope is -1.7e-05 (inactive).

Regarding `CCN1C(=O)OC2(CCCCC2)C1(C)O` (centres undefined), in assay [1], the cell count was 429. The inhibition in assay [1] was 0% (inactive); in assay [3], 9.3% (inactive); in assay [7], 4.15% (inactive); in assay [8], 8.64% (inactive). Besides, in assay [2], the inhibition of aggregation was -3.6% (inactive). Besides, the nuclei count in assay [2] came to 114%; in assay [3], 106%. Further, the fluorescence slope in assay [4] was -0.566 (inactive); in assay [6], 0.00575 (inactive). For the same compound, in assay [5], the NADPH fluorescence slope is 2.7e-05 (inactive).

For `CCOC(=O)C1CCCN(c2nc3ccccc3nc2C(C#N)C(=O)NCc2ccccc2)C1` (centres undefined), the cell count in assay [1] was determined as 703. Further, the inhibition was 9.6% (inactive) in assay [1], -40% (inactive) in assay [3], 7.48% (inactive) in assay [7] and 12.6% (inactive) in assay [8]. The inhibition of aggregation in assay [2] is -4.3% (inactive). Further, the nuclei count in assay [2] turned out to be 103%; in assay [3], 126%. Further, the fluorescence slope in assay [4] is -0.459 (inactive); in assay [6] it was 0.00538 (inactive). Also, the NADPH fluorescence slope in assay [5] is -2.8e-05 (inactive).

For `CN1CC[n+]2cnc3ccccc3c21`, the cell count in assay [1] was 600. Also, the inhibition in assay [1] is 1.2% (inactive); in assay [3], -9.4% (inactive); in assay [7], 16.8% (inactive); in assay [8], 19.3% (inactive). Moreover, the inhibition of aggregation in assay [2] was -17.8% (inactive). Moreover, the nuclei count in assay [2] stood at 103%; in assay [3] it was 122%. Moreover, the fluorescence slope in assay [4] is -0.585 (inactive); in assay [6] it was 0.00403 (inactive). For the same compound, the NADPH fluorescence slope in assay [5] is -8.5e-05 (inactive).

Regarding `CCOC(=O)c1cc2oc(C)cc2n1CC(=O)OC1CCCCC1`, the cell count in assay [1] is 353. Moreover, the inhibition in assay [1] is 5.3% (inactive); in assay [3], -13.6% (inactive); in assay [7], 1.83% (inactive); in assay [8] it was 16.4% (inactive). In addition, the inhibition of aggregation in assay [2] was -10.9% (inactive). The nuclei count in assay [2] is 110%; in assay [3], 102%. The fluorescence slope in assay [4] was -0.584 (inactive); in assay [6] it was 0.00678 (inactive). Moreover, the NADPH fluorescence slope in assay [5] is -2.1e-06 (inactive).

With `Cc1ccc(NC(=O)CSc2nnc(NC(=O)CN3CCOCC3)s2)cc1`, the cell count in assay [1] amounted to 294. Further, the inhibition in assay [1] is -10% (inactive); in assay [3], -43.2% (inactive); in assay [7], 12.7% (inactive); in assay [8], 22.7% (inactive). Also, the inhibition of aggregation in assay [2] is -0.1% (inactive). For the same compound, the nuclei count amounted to 27.7% in assay [2] and 106% in assay [3]. The fluorescence slope in assay [4] was -0.438 (inactive); in assay [6], 0.00533 (inactive). Moreover, in assay [5], the NADPH fluorescence slope was -7.3e-05 (inactive).

On to `O=C(CCCn1c(=S)[nH]c2ccccc2c1=O)N1CCCCC1`, for which, in assay [1], the cell count was found to be 452. Moreover, the inhibition is -6.2% (inactive) in assay [1], 1.4% (inactive) in assay [3], -0.408% (inactive) in assay [7] and 6.14% (inactive) in assay [8]. Also, the inhibition of aggregation in assay [2] was 6.5% (inactive). In addition, the nuclei count in assay [2] was 123%; in assay [3], 106%. The fluorescence slope is -0.451 (inactive) in assay [4] and 0.00588 (inactive) in assay [6]. Besides, the NADPH fluorescence slope in assay [5] is 2.5e-05 (inactive).

Take `Nc1nnc(SCC(=O)N2CCc3ccccc32)n1-c1ccccc1`: in assay [1], the cell count came out at 449. In addition, the inhibition is -3.6% (inactive) in assay [1], -79.9% (inactive) in assay [3], 17.7% (inactive) in assay [7] and 27.2% (inactive) in assay [8]. In assay [2], the inhibition of aggregation was -2% (inactive). Also, the figures for the nuclei count in assay [2] and in assay [3] were 94.9% and 111%, respectively. Moreover, the values for the fluorescence slope in assay [4] and in assay [6] were -0.542 (inactive) and 0.00439 (inactive), respectively. Moreover, the NADPH fluorescence slope in assay [5] was -4.3e-05 (inactive).

On to `CCOC(=O)c1sc2ncn(/N=C/N(C)C)c(=O)c2c1C`, for which the cell count in assay [1] turned out to be 415. Besides, the inhibition in assay [1] is -2.7% (inactive); in assay [3], 20.9% (inactive); in assay [7] it was 5.64% (inactive); in assay [8], 6.76% (inactive). In addition, in assay [2], the inhibition of aggregation was 40.3% (active). The nuclei count is 72.6% in assay [2] and 85.9% in assay [3]. Besides, the fluorescence slope is -0.385 (inactive) in assay [4] and 0.00524 (inactive) in assay [6]. For the same compound, the NADPH fluorescence slope in assay [5] is 6.4e-06 (inactive).

Regarding `COc1cccc(CC(NC(C)=O)C(=O)NC2CCN(c3c4c(nc5ncnn35)CCC4)CC2)c1` (centres undefined), in assay [1], the cell count is 767. Further, the inhibition is -6.8% (inactive) in assay [1], -37.8% (inactive) in assay [3], 17.1% (inactive) in assay [7] and 22.9% (inactive) in assay [8]. Besides, the inhibition of aggregation in assay [2] is -4.2% (inactive). Besides, the nuclei count amounted to 114% in assay [2] and 140% in assay [3]. In addition, the fluorescence slope in assay [4] was -0.464 (inactive); in assay [6], 0.00506 (inactive). Further, the NADPH fluorescence slope in assay [5] was -5.8e-05 (inactive).

As for `CCc1nc(SCC(=O)Nc2nccs2)c2oc3ccccc3c2n1`, the cell count in assay [1] was determined as 347. Also, the inhibition in assay [1] was 4% (inactive); in assay [3], -14.6% (inactive); in assay [7], 1.9% (inactive); in assay [8] it was -8.08% (inactive). Besides, the inhibition of aggregation in assay [2] is 12.5% (inactive). For the same compound, the results for the nuclei count in assay [2] and in assay [3] were 104% and 116%, respectively. In addition, the figures for the fluorescence slope in assay [4] and in assay [6] were -0.283 (inactive) and 0.00667 (inactive), respectively. Also, in assay [5], the NADPH fluorescence slope is -2.5e-06 (inactive).

Regarding `O=C(O)CCCC(=O)Nc1ccc(Br)cc1C(=O)O`, the cell count in assay [1] was found to be 398. The inhibition was 3.8% (inactive) in assay [1], 12.5% (inactive) in assay [3], 16.9% (inactive) in assay [7] and 20.6% (inactive) in assay [8]. Further, in assay [2], the inhibition of aggregation is -5.6% (inactive). Besides, the nuclei count in assay [2] worked out at 108%; in assay [3], 103%. The fluorescence slope was -0.57 (inactive) in assay [4] and 0.00576 (inactive) in assay [6]. For the same compound, in assay [5], the NADPH fluorescence slope was 2.4e-05 (inactive).
